Here are results for 13 molecules from ChEMBL document CHEMBL1152418, “Synthesis, antiviral activity and molecular modeling of oxoquinoline derivatives” (Bioorg Med Chem, 2009).

Data set [1] can be described thus: Cytotoxicity against human PBMC by XTT assay. The format is cell-based. Particulars: PBMC (peripheral blood mononuclear cells). A digest of the protocol: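 PBMCs held in RPMI 1640 with 10% heat-inactivated FBS, penicillin, streptomycin, 2 mM glutamine and 10 mM HEPES. Activated with 5 µg/mL PHA for 2–3 days, then kept with 5 U/mL IL-2. Cells exposed to a range of concentrations. Viability read by XTT, OD 450 nm 2 h after addition. CC50 is the concentration giving 50% viability loss versus untreated controls.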
On the technique in general: Formazan colour is commonly taken as a measure of viable cells.

For data set [2], the system named is Human immunodeficiency virus 1. In words: Inhibition of HIV1 viral replication infected in human PBMC cells assessed as viral p24Ag concentration after 7 days postinfection by ELISA relative to untreated control. It counts as functional. A digest of the protocol: (§1)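 HIV-1 Ba-L (R5-tropic, subtype B) grown in PHA-activated donor PBMCs. PBMCs stimulated 2–3 days with 5 μg/mL PHA, then kept with 5 U/mL IL-2. Cells plated at 2 × 10⁵/well in triplicate with a range of compound concentrations. After 7 days at 37 °C, 5% CO₂, supernatant p24 measured by capture ELISA. EC₅₀ derived against untreated infected cells.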
On the technique in general: In an ELISA, binding on a coated surface is turned into a signal by an enzyme label.

In data set [3] the test system is Human immunodeficiency virus 1. In words: Inhibition of HIV1 viral replication infected in human PBMC cells assessed as viral p24Ag concentration after 7 days postinfection by ELISA. Particulars: Human immunodeficiency virus 1, PBMC, 168 h. The format is functional, organism-based. In outline:
as §1

The nature of data set [4]: Selectivity index, ratio of CC50 for human PBMC cells to EC50 for HIV1. The format is toxicity, cell-based. Particulars: read-out: Ratio CC50/EC50. A digest of the protocol:
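Ratio of PBMC CC50 to anti-HIV-1 EC50. Both were measured in PHA-activated, IL-2-maintained PBMCs. For EC50, cells were infected with Ba-L isolate (R5-tropic, subtype B), plated at 2 × 10⁵ cells/well in triplicate and treated with various concentrations for 7 days at 37 °C, 5% CO2. Supernatant p24 was measured by capture ELISA against untreated infected cells. CC50 came from XTT viability.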

In general, CC50 refers to the concentration at which the toxic effect on the cells reaches its halfway point. For orientation: EC50 means the midpoint of the concentration-response curve. In data set [1], `O=C(NCc1ccccc1)c1cn(COCCO)c2ccc(Cl)cc2c1=O` displayed a CC50 of 3200 µM. Further, the “inhibition (INH)” value in data set [2] worked out at 98%. For the same molecule, the EC50 in data set [3] was 4.5 µM. The selectivity ratio in data set [4] turned out to be 711.

In turn, `CCOC(=O)c1c[nH]c2ccc(Cl)cc2c1=O` registered a CC50 in data set [1] of 1660 µM. Also, the “inhibition (INH)” value in data set [2] was determined as 58%. Also, the EC50 in data set [3] is 43 µM. In addition, in data set [4], the selectivity ratio was 39.

Turning to `NNC(=O)c1cn(COCCO)c2ccc(F)cc2c1=O`, in data set [1], the CC50 came out at 909 µM. Also, the “inhibition (INH)” value in data set [2] came to 96%. Also, in data set [3], the EC50 was determined as 3.3 µM. Also, the selectivity ratio in data set [4] was determined as 275.

The molecule `NNC(=O)c1cn(COCCO)c2ccc(Cl)cc2c1=O` registered a CC50 in data set [1] of 2400 µM. In data set [2], the “inhibition (INH)” value is 99%. Besides, the EC50 in data set [3] turned out to be 2.5 µM. The selectivity ratio in data set [4] worked out at 960.

`NNC(=O)c1c[nH]c2ccc(Cl)cc2c1=O` yielded a CC50 in data set [1] of 1230 µM. Further, the “inhibition (INH)” value in data set [2] is recorded as 29%. Further, the EC50 in data set [3] turned out to be 86 µM. Besides, the selectivity ratio in data set [4] amounted to 14.

For `CCOC(=O)c1cn(COCCO)c2ccc(Cl)cc2c1=O`, the CC50 in data set [1] was determined as 1800 µM. Moreover, the “inhibition (INH)” value in data set [2] is reported as 45%. Also, the EC50 in data set [3] came out at 50 µM. In addition, in data set [4], the selectivity ratio stood at 36.

In turn, `O=C(NCc1ccccc1)c1cn(COCCO)c2ccc(F)cc2c1=O` gave a CC50 in data set [1] of 2800 µM. For the same molecule, the “inhibition (INH)” value in data set [2] was 90%. Besides, the EC50 in data set [3] turned out to be 2.8 µM. Moreover, in data set [4], the selectivity ratio was determined as 1000.

In the case of `O=C(O)c1cn([C@@H]2O[C@H](CO)[C@@H](O)[C@H]2O)c2ccc(Cl)cc2c1=O`, in data set [1], the midpoint of cytotoxicity, the CC50, lay at 1700 µM. Moreover, the “inhibition (INH)” value in data set [2] turned out to be 99%. The EC50 in data set [3] was 1.5 µM. Besides, the selectivity ratio in data set [4] is 1130.

Molecule `Cc1cn([C@H]2C[C@H](N=[N+]=[N-])[C@@H](CO)O2)c(=O)[nH]c1=O` [ZIDOVUDINE] displayed a CC50 in data set [1] of 126 µM. In addition, the “inhibition (INH)” value in data set [2] stood at 94%. Further, in data set [3], the EC50 came to 0.05 µM. The selectivity ratio in data set [4] is 2520.

`O=C(O)c1cn(Cc2ccccc2)c2ccc(Cl)cc2c1=O` showed a CC50 in data set [1] of 1890 µM. In addition, the “inhibition (INH)” value in data set [2] was 29%. In data set [3], the EC50 stood at 86 µM. Besides, the selectivity ratio in data set [4] came to 22.

In data set [1], `CCOC(=O)c1cn(Cc2ccccc2)c2ccc(Cl)cc2c1=O` came in with a half-maximal cytotoxic concentration (CC50) of 1840 µM. The “inhibition (INH)” value in data set [2] was determined as 24%. Moreover, in data set [3], the EC50 turned out to be 104 µM. In addition, in data set [4], the selectivity ratio was found to be 18.

As to `O=C(NCc1ccccc1)c1c[nH]c2ccc(Cl)cc2c1=O`, in data set [1], it took 1400 µM to reach half-maximal cytotoxicity (CC50). In data set [2], the “inhibition (INH)” value came to 47%. In data set [3], the EC50 was 53 µM. Moreover, the selectivity ratio in data set [4] came to 26.

For `CCOC(=O)c1cn(COCCO)c2ccc(F)cc2c1=O`, in data set [1], it took 1500 µM to reach half-maximal cytotoxicity (CC50). The “inhibition (INH)” value in data set [2] worked out at 30%. Also, the EC50 in data set [3] was 83.3 µM. The selectivity ratio in data set [4] is 18.
